Experimental data reported in article PMC5699463 (Journal of the American Chemical Society, 2017).
≈ marks a conversion by molar mass, not a printed value.

Key:
[1] = test system: Lipid II pool levels in S. aureus; test: Assay to detect Lipid II abundance after antibiotic treatment; format: cell-based, Staphylococcus aureus; settings: S. aureus cultures treated for ten minutes
Summary of the method: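 S. aureus cultures were exposed for 10 min to test compound or to peptidoglycan-synthesis inhibitor controls that either deplete or accumulate Lipid II. Lipid II was then extracted and labelled with biotin-d-Lys to measure its pool level.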

wildtype B. subtilis = test: Disk diffusion assay against wildtype B. subtilis; format: cell-based, Bacillus subtilis
B. subtilis = test: Growth inhibition of B. subtilis; format: cell-based, Bacillus subtilis
[2] = test system: wildtype S. aureus (Newman); test: Growth inhibition; format: cell-based, Staphylococcus aureus
[3] = test system: S. aureus ΔtarO knockout strain; test: Counterscreen: growth inhibition of WTA null; format: cell-based, Staphylococcus aureus
Summary of the method: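 Library compounds were screened in duplicate at ~15 µM final against wildtype S. aureus Newman. In parallel they were counterscreened against the WTA-null ΔtarO strain to find growth inhibition that is suppressed when WTA is absent. Growth was read as OD600 and averaged over the duplicates.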

[4] = test system: B. subtilis strain KS002 (TagGH replaced with S. aureus TarGH); test: Disk diffusion assay against B. subtilis strain KS002 expressing S. aureus TarGH; format: cell-based, Bacillus subtilis; settings: strain expressing the S. aureus transporter
TarGH = TarGH (Staphylococcus aureus, UniProt Q2G2X5); test: ATPase activity of reconstituted TarGH in proteoliposomes; format: biochemical; settings: 1.0 µM compound; compared with TarH E169Q mutant

Molecule | effect on Lipid II pool levels [1] | zone of inhibition (wildtype B. subtilis) | growth inhibition of B. subtilis (B. subtilis) | minimum inhibitory concentration (MIC) [2] [µg/mL] | MIC relative to that of targocil ([2]; compared with targocil) | activity against the ΔtarO strain [3] | zone of inhibition [4] | ATPase activity of the WT transporter in the presence of compound (TarGH)
CCN(CC)c1nc2c(S(=O)(=O)c3ccc(Cl)cc3)nnn2c2cc(OC)c(OC)cc12 [targocil] | depleted Lipid II | – | – | – | – | – | – | –
Cc1c(CC(=O)N2CCC[C@H]2C(=O)O)c(=O)oc2c(C)c3occ(-c4ccc(Cl)cc4)c3cc12 [Compound 2] | depleted Lipid II | did not show a zone of inhibition | did not inhibit growth | 0.125 (≈ 0.26 µM) | eight-fold lower | no activity | dose-dependent inhibition zone | comparable to that of a TarGH mutant containing a mutation that impairs ATP hydrolysis
bacitracin | depleted Lipid II | – | – | – | – | – | – | –
